Source: ChEMBL document CHEMBL1128460, “Design, synthesis, and structure-activity relationships of a new series of alpha-adrenergic agonists: spiro[(1,3-diazacyclopent-1-ene)-5,2'-(1',2',3',4'- tetrahydronaphthalene)]” (J Med Chem, 1995)

Legend:
Canis familiaris [1] = species: Canis familiaris; assay: Maximal contractile response obtained with the agonist (expressed as a percentage of the maximal contraction to phenylephrine in the dog femoral artery); format: functional, Canis lupus familiaris
How it was run: (§1)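 Vessel segments from mongrel dogs (15–25 kg) anesthetized with pentobarbital (30 mg/kg iv), mounted for isometric tension in physiological saline. Equilibrated 90 min with bath changes every 30 min, rauwolscine (10^-7 M) present throughout. Primed with KCl (100 mM), then phenylephrine (1 µM). Agonist concentration–response curves run at half-log steps, giving EC50 (µM) and Emax as % of phenylephrine maximum; mean ±SD.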

[2] = ratio of C20 obtained in the absence or presence of [C20 ( 0.1 mg of prazosin ) / C20 (control)]; format: functional
How it was run: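 Pithed rats pretreated with tertatolol (100 mg/kg), then 10 min later with prazosin (100 µg/kg). Cumulative iv agonist doses given another 10 min later at 20 s intervals. Arterial pressure recorded, C20 (dose giving +20 mmHg) determined. Ratio calculated as C20(prazosin)/C20(control); 3–6 determinations.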

[3] = molecular target: T1, Adrenergic receptor alpha (Rattus norvegicus) (UniProt P15823+P23944+P43140+P22086+P19328+P22909); assay: Alpha adrenergic activity was evaluated as concentration (iv) which increases the arterial pressure by 20 mmHg in the pithed rat; format: functional, organism-based; details: Artery
[4] = ratio of C20 obtained in the absence or presence of [C20 (1 mg of yohimbine.) / C20 (control)]; format: functional
How it was run: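 Pithed rat arterial pressure assay with tertatolol (100 mg/kg) pretreatment, then yohimbine (1 mg/kg) 10 min later. Cumulative iv agonist doses given at 20 s intervals after a further 10 min, C20 (+20 mmHg dose) obtained. Ratio expressed as C20(yohimbine)/C20(control); 3–6 determinations.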

[5] = molecular target: T1, Adrenergic receptor alpha (Rattus norvegicus); assay: Alpha adrenergic activity was evaluated as maximal pressure response caused by agonist, expressed in mmHg (the maximum obtained with phenylephrine is 150 mmHg).; format: functional
Canis familiaris [6] = species: Canis familiaris; assay: Maximal contractile response obtained with the agonist (expressed as a percentage of the maximal contraction to phenylephrine in the dog saphenous vein); format: functional, Canis lupus familiaris; how it was run: as §1
Canis familiaris [7] = species: Canis familiaris; assay: Effective concentration for the agonist in the isolated blood vessel using in vitro saphenous vein; format: functional; details: Canis lupus familiaris; how it was run: as §1
Canis familiaris [8] = species: Canis familiaris; assay: Effective concentration for the agonist in the isolated blood vessel using in vitro femoral artery; format: functional; details: Canis lupus familiaris; how it was run: as §1
[9] = molecular target: T2, Adrenergic receptor alpha-1 (Rattus norvegicus, UniProt P15823+P23944+P43140); assay: Displacement of [3H]prazosin from rat cortex Alpha-1 adrenergic receptor
T2 sequence (P15823 whole entry): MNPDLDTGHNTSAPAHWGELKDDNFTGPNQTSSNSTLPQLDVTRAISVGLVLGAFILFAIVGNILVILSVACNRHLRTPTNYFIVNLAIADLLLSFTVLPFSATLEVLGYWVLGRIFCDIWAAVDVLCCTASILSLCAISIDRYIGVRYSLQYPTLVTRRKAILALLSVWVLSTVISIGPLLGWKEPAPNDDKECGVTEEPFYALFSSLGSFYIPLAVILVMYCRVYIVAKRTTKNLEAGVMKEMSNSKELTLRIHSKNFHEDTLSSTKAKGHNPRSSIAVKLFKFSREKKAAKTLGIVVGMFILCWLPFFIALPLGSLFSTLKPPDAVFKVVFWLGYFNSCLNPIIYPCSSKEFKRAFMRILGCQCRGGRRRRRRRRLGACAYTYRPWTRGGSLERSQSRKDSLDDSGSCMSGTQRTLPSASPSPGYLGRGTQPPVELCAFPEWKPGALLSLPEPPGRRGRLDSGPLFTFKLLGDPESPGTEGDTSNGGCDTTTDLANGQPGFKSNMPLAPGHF
T2 sequence (P23944 whole entry): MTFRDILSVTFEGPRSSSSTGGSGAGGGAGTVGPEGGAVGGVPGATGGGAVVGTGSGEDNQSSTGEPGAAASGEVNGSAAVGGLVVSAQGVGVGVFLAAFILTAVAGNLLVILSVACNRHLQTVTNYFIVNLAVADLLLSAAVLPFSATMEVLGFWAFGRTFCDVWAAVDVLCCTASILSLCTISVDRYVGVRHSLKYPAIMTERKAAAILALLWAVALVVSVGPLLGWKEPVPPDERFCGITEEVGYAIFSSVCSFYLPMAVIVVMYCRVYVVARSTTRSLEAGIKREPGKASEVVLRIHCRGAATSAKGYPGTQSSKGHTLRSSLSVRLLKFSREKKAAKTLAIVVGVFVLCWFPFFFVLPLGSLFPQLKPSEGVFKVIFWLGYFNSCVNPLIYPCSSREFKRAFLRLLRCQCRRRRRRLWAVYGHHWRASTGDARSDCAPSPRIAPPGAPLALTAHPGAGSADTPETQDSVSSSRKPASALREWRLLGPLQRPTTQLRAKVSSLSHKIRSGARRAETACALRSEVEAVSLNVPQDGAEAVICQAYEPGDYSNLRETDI
T2 sequence (P43140 whole entry): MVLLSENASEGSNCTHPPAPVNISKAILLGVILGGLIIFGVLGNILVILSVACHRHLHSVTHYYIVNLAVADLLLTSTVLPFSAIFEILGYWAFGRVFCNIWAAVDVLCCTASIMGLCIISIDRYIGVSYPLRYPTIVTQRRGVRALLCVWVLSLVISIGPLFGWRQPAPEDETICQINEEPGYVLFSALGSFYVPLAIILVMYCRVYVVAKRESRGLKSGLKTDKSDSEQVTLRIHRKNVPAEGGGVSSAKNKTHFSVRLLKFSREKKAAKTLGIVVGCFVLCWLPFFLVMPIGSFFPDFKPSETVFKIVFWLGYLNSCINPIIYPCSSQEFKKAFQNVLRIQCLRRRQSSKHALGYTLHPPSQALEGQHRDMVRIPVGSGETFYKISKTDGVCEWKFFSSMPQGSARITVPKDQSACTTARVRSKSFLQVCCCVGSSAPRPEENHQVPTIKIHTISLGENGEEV
How it was run: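 Rat cortex membranes labelled with [3H]prazosin (0.3 nM), nonspecific binding with prazosin (10 µM). Nine drug concentrations spanning 3 log units, IC50 by log-probit analysis. Ki by Cheng–Prusoff using Kd from Scatchard saturation. At least three independent experiments in duplicate.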

[10] = molecular target: T3, Alpha-2A adrenergic receptor (Homo sapiens, UniProt P08913); assay: Binding affinity towards Alpha-2A adrenergic receptor in human platelets using [3H]RX-821002 as radioligand
T3 sequence (P08913 whole entry): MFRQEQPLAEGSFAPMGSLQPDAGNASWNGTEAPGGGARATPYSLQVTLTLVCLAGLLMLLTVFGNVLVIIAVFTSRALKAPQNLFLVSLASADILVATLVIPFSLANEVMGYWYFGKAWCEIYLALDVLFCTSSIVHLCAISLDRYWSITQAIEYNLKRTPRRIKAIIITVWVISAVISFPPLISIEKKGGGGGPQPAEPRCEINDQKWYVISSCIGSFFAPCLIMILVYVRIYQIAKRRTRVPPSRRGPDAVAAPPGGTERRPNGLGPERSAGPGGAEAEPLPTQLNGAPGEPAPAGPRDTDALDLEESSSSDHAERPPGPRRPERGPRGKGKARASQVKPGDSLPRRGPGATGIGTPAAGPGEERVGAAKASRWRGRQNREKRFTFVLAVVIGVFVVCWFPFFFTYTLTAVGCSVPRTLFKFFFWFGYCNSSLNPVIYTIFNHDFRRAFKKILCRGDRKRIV
How it was run: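 Human platelet membranes with [3H]RX821002 (1.5 nM), nonspecific binding with phentolamine (10 µM). Displacement at nine concentrations spanning 3 orders of magnitude, IC50 by log-probit analysis, converted to Ki using Scatchard Kd. ≥3 independent duplicate experiments.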

[11] = molecular target: T4, Alpha-2B adrenergic receptor (Rattus norvegicus, UniProt P19328); assay: Binding affinity towards Alpha-2B adrenergic receptor in neonatal rat lung using [3H]-RX-821002 as radioligand
T4 sequence (P19328 whole entry): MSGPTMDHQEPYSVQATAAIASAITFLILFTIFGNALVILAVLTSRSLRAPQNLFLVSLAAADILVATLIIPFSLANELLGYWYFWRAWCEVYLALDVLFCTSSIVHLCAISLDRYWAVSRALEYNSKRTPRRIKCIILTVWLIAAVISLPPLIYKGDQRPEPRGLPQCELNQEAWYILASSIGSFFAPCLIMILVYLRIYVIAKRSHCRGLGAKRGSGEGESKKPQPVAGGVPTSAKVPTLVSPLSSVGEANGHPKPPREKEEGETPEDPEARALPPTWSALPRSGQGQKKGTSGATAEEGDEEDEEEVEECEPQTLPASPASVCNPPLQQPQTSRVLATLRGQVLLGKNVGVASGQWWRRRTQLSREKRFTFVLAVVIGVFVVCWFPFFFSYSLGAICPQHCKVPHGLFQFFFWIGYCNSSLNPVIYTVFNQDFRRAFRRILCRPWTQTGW
How it was run: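 Neonatal rat lung membranes with [3H]RX821002 (0.5 nM), nonspecific binding with phentolamine (10 µM). Nine concentrations over 3 log units, IC50 by log-probit, Ki by Cheng–Prusoff with Scatchard-derived Kd. ≥3 independent experiments in duplicate.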

[12] = Ratio of C20 (pithed rat) to that of EC50 (saphenous vein); format: functional
[13] = Ratio of C20 (pithed rat) to that of EC50(saphenous vein); format: functional

C20 [3] [µg/kg] | Max [5] [mmHg] | EC50 (Canis familiaris [7]) [nM] | EC50 (Canis familiaris [8]) [nM] | Ki [9] [nM] | Ki [10] [nM] | Ki [11] [nM] | SMILES | Emax (Canis familiaris [1]) | Ratio [2] | Ratio [4] | Emax (Canis familiaris [6]) | Ratio [12] | Ratio [13]
675 | 73 | – | – | – | – | – | CN1C=NCC12CCc1ccccc1C2 (stereo unspecified) | 0 | 1.55 | 1.9 | 0 | – | –
8 | 111 | 260 | 74000 | 1000 | 7 | 50 | Cc1ccc2c(c1)CC1(CC2)CN=CN1 (stereo unspecified) | 5 | – | – | 64 | 31 | –
74 | 68 | 70 | – | – | – | – | C1=NCC2(CCc3cc4c(cc3C2)CCC4)N1 (stereo unspecified) | 0 | 1.1 | 5 | 17 | – | 1057
4 | 120 | 1300 | 7500 | 14400 | 34 | 275 | C1=NCC2(CCc3ccccc3C2)N1 (stereo unspecified) | 19 | 2 | 5.3 | 99 | – | –
1060 | 73 | – | – | – | – | – | CC1=NCC2(CCc3ccccc3C2)N1C (stereo unspecified) | 0 | 1 | 1.1 | 0 | – | –
